Source: ChEMBL document CHEMBL1150393, “Evaluation of radiolabeled (hetero)aromatic analogues of N-(2-diethylaminoethyl)-4-iodobenzamide for imaging and targeted radionuclide therapy of melanoma” (J Med Chem, 2008)

Columns and labels:
[1] = Biodistribution in gall bladder of C57BL/6 mouse bearing mouse B16-F0 cells at 0.74 to 0.92 MBq, iv after 3 hrs; type: ADME, organism-based; details: in vivo
Outline: (§1)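 Male C57BL6 mice with s.c. left-flank B16-F0 melanoma (5 × 10⁵ cells in PBS). Two mice per time point frozen in liquid nitrogen after CO₂ sacrifice. Eight 40 µm whole-body cryosections per mouse read by multiwire proportional counter. cpm/mm² converted to kBq/g and expressed as %ID/g.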

[2] = Biodistribution in gall bladder of C57BL/6 mouse bearing mouse B16-F0 cells at 0.74 to 0.92 MBq, iv after 6 hrs; type: ADME, organism-based; details: in vivo; outline: as §1
[3] = Partition coefficient, log P in phosphate buffer solution at pH 7.4; type: physicochemical
Outline: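 Shake-flask partition: 50 µM [¹²⁵I]-labelled compound in phosphate buffer pH 7.4 was mixed with 2 mL n-octanol. Each phase was γ-counted, P was taken as the octanol/buffer activity ratio, and log P was reported.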

[4] = Drug excretion in mouse B16-F0 cells bearing C57BL/6 mouse urine at 0.74 to 0.92 MBq, iv after 72 hrs; type: ADME, organism-based; details: in vivo
Outline: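 Urine was collected from two B16-F0 tumour-bearing C57BL6 mice for up to 72 h after iv tail-vein injection of the [¹²⁵I]-labelled compound (0.1 µmol). Samples were counted to give cumulative urinary excretion as %ID.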

[5] = Biodistribution in tumor of C57BL/6 mouse bearing mouse B16-F0 cells at 0.74 to 0.92 MBq, iv after 1 hr; type: ADME, organism-based, Neoplasm; details: in vivo
Outline: (§2)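 [¹²⁵I]-labelled compound given iv by tail vein (0.1 µmol per mouse) to male C57BL6 mice bearing s.c. B16-F0 flank tumours (5 × 10⁵ cells in PBS). Two mice per time point were killed by CO₂, frozen in liquid nitrogen and cut into 40 µm cryosections, eight slices per mouse. Slice radioactivity was read on a multiwire proportional counter, converted to kBq/g and reported as %ID/g.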

[6] = Biodistribution in tumor of C57BL/6 mouse bearing mouse B16-F0 cells at 0.74 to 0.92 MBq, iv after 3 hrs; type: ADME, organism-based, Neoplasm; details: in vivo; outline: as §2
[7] = Biodistribution in tumor of C57BL/6 mouse bearing mouse B16-F0 cells at 0.74 to 0.92 MBq, iv after 6 hrs; type: ADME, organism-based, Neoplasm; details: in vivo; outline: as §2
[8] = Biodistribution in tumor of C57BL/6 mouse bearing mouse B16-F0 cells at 0.74 to 0.92 MBq, iv after 24 hrs; type: ADME, organism-based, Neoplasm; details: in vivo; outline: as §2
[9] = Biodistribution in tumor of C57BL/6 mouse bearing mouse B16-F0 cells at 0.74 to 0.92 MBq, iv after 72 hrs; type: ADME, organism-based, Neoplasm; details: in vivo; outline: as §2
[10] = Ratio of drug level in tumor to liver of C57BL/6 mouse bearing mouse B16-F0 cells at 0.74 to 0.92 MBq, iv after 1 hr; type: ADME, organism-based; details: in vivo
Outline: (§3)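 Tumour and organ radioactive concentrations came from whole-body cryosection counting (40 µm slices, eight per mouse, two mice per time) after tail-vein injection of the [¹²⁵I]-labelled compound (0.1 µmol) into male C57BL6 mice bearing s.c. B16-F0 melanoma. Each value is the ratio of the tumour concentration to the organ concentration.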

[11] = Ratio of drug level in tumor to liver of C57BL/6 mouse bearing mouse B16-F0 cells at 0.74 to 0.92 MBq, iv after 3 hrs; type: ADME, organism-based; details: in vivo; outline: as §3
[12] = Ratio of drug level in tumor to liver of C57BL/6 mouse bearing mouse B16-F0 cells at 0.74 to 0.92 MBq, iv after 6 hrs; type: ADME, organism-based; details: in vivo; outline: as §3
[13] = Ratio of drug level in tumor to lung of C57BL/6 mouse bearing mouse B16-F0 cells at 0.74 to 0.92 MBq, iv after 1 hr; type: ADME, organism-based; details: in vivo; outline: as §3
[14] = Ratio of drug level in tumor to lung of C57BL/6 mouse bearing mouse B16-F0 cells at 0.74 to 0.92 MBq, iv after 3 hrs; type: ADME, organism-based; details: in vivo; outline: as §3
[15] = Biodistribution in intestinal content of C57BL/6 mouse bearing mouse B16-F0 cells at 0.74 to 0.92 MBq, iv after 1 hr; type: ADME, organism-based; details: in vivo; outline: as §1
[16] = Biodistribution in intestinal content of C57BL/6 mouse bearing mouse B16-F0 cells at 0.74 to 0.92 MBq, iv after 3 hrs; type: ADME, organism-based; details: in vivo; outline: as §1
[17] = Biodistribution in intestinal content of C57BL/6 mouse bearing mouse B16-F0 cells at 0.74 to 0.92 MBq, iv after 6 hrs; type: ADME, organism-based; details: in vivo; outline: as §1
[18] = Biodistribution in intestinal content of C57BL/6 mouse bearing mouse B16-F0 cells at 0.74 to 0.92 MBq, iv after 24 hrs; type: ADME, organism-based; details: in vivo; outline: as §1
[19] = Biodistribution in Stomach content of C57BL/6 mouse bearing mouse B16-F0 cells at 0.74 to 0.92 MBq, iv after 1 hr; type: ADME, organism-based; details: in vivo; outline: as §1
[20] = Biodistribution in Stomach content of C57BL/6 mouse bearing mouse B16-F0 cells at 0.74 to 0.92 MBq, iv after 3 hrs; type: ADME, organism-based; details: in vivo; outline: as §1
[21] = Biodistribution in Stomach content of C57BL/6 mouse bearing mouse B16-F0 cells at 0.74 to 0.92 MBq, iv after 6 hrs; type: ADME, organism-based; details: in vivo; outline: as §1
[22] = Biodistribution in Stomach content of C57BL/6 mouse bearing mouse B16-F0 cells at 0.74 to 0.92 MBq, iv after 24 hrs; type: ADME, organism-based; details: in vivo; outline: as §1
[23] = tested on: Liver; test: Biodistribution in liver of C57BL/6 mouse bearing mouse B16-F0 cells at 0.74 to 0.92 MBq, iv after 1 hr; type: ADME, organism-based; details: in vivo; outline: as §1
[24] = tested on: Liver; test: Biodistribution in liver of C57BL/6 mouse bearing mouse B16-F0 cells at 0.74 to 0.92 MBq, iv after 3 hrs; type: ADME, organism-based; details: in vivo; outline: as §1
[25] = tested on: Liver; test: Biodistribution in liver of C57BL/6 mouse bearing mouse B16-F0 cells at 0.74 to 0.92 MBq, iv after 6 hrs; type: ADME, organism-based; details: in vivo; outline: as §1
[26] = tested on: Muscle tissue; test: Biodistribution in muscle of C57BL/6 mouse bearing mouse B16-F0 cells at 0.74 to 0.92 MBq, iv after 1 hr; type: ADME, organism-based; details: in vivo; outline: as §1
[27] = tested on: Pancreas; test: Biodistribution in pancreas of C57BL/6 mouse bearing mouse B16-F0 cells at 0.74 to 0.92 MBq, iv after 1 hr; type: ADME, organism-based; details: in vivo; outline: as §1
[28] = tested on: Lung; test: Biodistribution in lung of C57BL/6 mouse bearing mouse B16-F0 cells at 0.74 to 0.92 MBq, iv after 1 hr; type: ADME, organism-based; details: in vivo; outline: as §1
[29] = tested on: Lung; test: Biodistribution in lung of C57BL/6 mouse bearing mouse B16-F0 cells at 0.74 to 0.92 MBq, iv after 3 hrs; type: ADME, organism-based; details: in vivo; outline: as §1
[30] = tested on: Spleen; test: Biodistribution in spleen of C57BL/6 mouse bearing mouse B16-F0 cells at 0.74 to 0.92 MBq, iv after 1 hr; type: ADME, organism-based; details: in vivo; outline: as §2
[31] = tested on: Spleen; test: Biodistribution in spleen of C57BL/6 mouse bearing mouse B16-F0 cells at 0.74 to 0.92 MBq, iv after 6 hrs; type: ADME, organism-based; details: in vivo; outline: as §2
[32] = tested on: Kidney; test: Biodistribution in kidney of C57BL/6 mouse bearing mouse B16-F0 cells at 0.74 to 0.92 MBq, iv after 1 hr; type: ADME, organism-based; details: in vivo; outline: as §1
[33] = tested on: Kidney; test: Biodistribution in kidney of C57BL/6 mouse bearing mouse B16-F0 cells at 0.74 to 0.92 MBq, iv after 3 hrs; type: ADME, organism-based; details: in vivo; outline: as §1
[34] = tested on: Blood; test: Biodistribution in blood of C57BL/6 mouse bearing mouse B16-F0 cells at 0.74 to 0.92 MBq, iv after 1 hr; type: ADME, organism-based; details: in vivo; outline: as §1
[35] = tested on: Blood; test: Biodistribution in blood of C57BL/6 mouse bearing mouse B16-F0 cells at 0.74 to 0.92 MBq, iv after 3 hrs; type: ADME, organism-based; details: in vivo; outline: as §1
[36] = tested on: Thyroid gland; test: Biodistribution in thyroid of C57BL/6 mouse bearing mouse B16-F0 cells at 0.74 to 0.92 MBq, iv after 3 hrs; type: ADME, organism-based; details: in vivo; outline: as §2
[37] = tested on: Thyroid gland; test: Biodistribution in thyroid of C57BL/6 mouse bearing mouse B16-F0 cells at 0.74 to 0.92 MBq, iv after 6 hrs; type: ADME, organism-based; details: in vivo; outline: as §2
[38] = tested on: Thyroid gland; test: Biodistribution in thyroid of C57BL/6 mouse bearing mouse B16-F0 cells at 0.74 to 0.92 MBq, iv after 24 hrs; type: ADME, organism-based; details: in vivo; outline: as §2
[39] = tested on: Thyroid gland; test: Biodistribution in thyroid of C57BL/6 mouse bearing mouse B16-F0 cells at 0.74 to 0.92 MBq, iv after 72 hrs; type: ADME, organism-based; details: in vivo; outline: as §2
[40] = Biodistribution in uvea of C57BL/6 mouse bearing mouse B16-F0 cells at 0.74 to 0.92 MBq, iv after 1 hr; type: ADME, organism-based, Uveal tract; details: in vivo; outline: as §2
[41] = Biodistribution in uvea of C57BL/6 mouse bearing mouse B16-F0 cells at 0.74 to 0.92 MBq, iv after 3 hrs; type: ADME, organism-based, Uveal tract; details: in vivo; outline: as §2
[42] = Biodistribution in uvea of C57BL/6 mouse bearing mouse B16-F0 cells at 0.74 to 0.92 MBq, iv after 6 hrs; type: ADME, organism-based, Uveal tract; details: in vivo; outline: as §2
[43] = Biodistribution in uvea of C57BL/6 mouse bearing mouse B16-F0 cells at 0.74 to 0.92 MBq, iv after 24 hrs; type: ADME, organism-based, Uveal tract; details: in vivo; outline: as §2
[44] = Biodistribution in uvea of C57BL/6 mouse bearing mouse B16-F0 cells at 0.74 to 0.92 MBq, iv after 72 hrs; type: ADME, organism-based, Uveal tract; details: in vivo; outline: as §2

## CCN(CC)CCNC(=O)c1nc2cc([125I])ccc2[nH]1.Cl.Cl
[1]
  Drug uptake: 160.6 % ID/g
[2]
  Drug uptake: 38.11 % ID/g
[3]
  logD: 1.47
[4]
  Activity: 17.1%
[5]
  Drug uptake: 14.8 % ID/g
[6]
  Drug uptake: 16.1 % ID/g
[7]
  Drug uptake: 9.9 % ID/g
[8]
  Drug uptake: 7.1 % ID/g
[9]
  Drug uptake: 4.5 % ID/g
[10]
  Ratio: 1.13
[11]
  Ratio: 2.26
[12]
  Ratio: 2.93
[13]
  Ratio: 2.86
[14]
  Ratio: 4.31
[15]
  Drug uptake: 105.55 % ID/g
[16]
  Drug uptake: 72.05 % ID/g
[17]
  Drug uptake: 95.86 % ID/g
[18]
  Drug uptake: 3.19 % ID/g
[19]
  Drug uptake: 24.46 % ID/g
[20]
  Drug uptake: 17.98 % ID/g
[21]
  Drug uptake: 8.62 % ID/g
[22]
  Drug uptake: 2.32 % ID/g
[23]
  Drug uptake: 13.08 % ID/g
[24]
  Drug uptake: 7.15 % ID/g
[25]
  Drug uptake: 3.38 % ID/g
[26]
  Drug uptake: 0.55 % ID/g
[27]
  Drug uptake: 6.17 % ID/g
[28]
  Drug uptake: 5.16 % ID/g
[29]
  Drug uptake: 3.74 % ID/g
[30]
  Drug uptake: 11.51 % ID/g
[31]
  Drug uptake: 14.97 % ID/g
[32]
  Drug uptake: 6.9 % ID/g
[33]
  Drug uptake: 4.57 % ID/g
[34]
  Drug uptake: 3.31 % ID/g
[35]
  Drug uptake: 1.33 % ID/g
[36]
  Drug uptake: 63.44 % ID/g
[37]
  Drug uptake: 34.17 % ID/g
[38]
  Drug uptake: 142.88 % ID/g
[39]
  Drug uptake: 174.73 % ID/g
[40]
  Drug uptake: 12.87 % ID/g
[41]
  Drug uptake: 24.4 % ID/g
[42]
  Drug uptake: 10.09 % ID/g
[43]
  Drug uptake: 10.44 % ID/g
[44]
  Drug uptake: 7.26 % ID/g
